Calls of active or inactive are those of the source. No cut-off for these calls is given here.
What was measured:
[1] = Cell cycle arrest in human GIST882 cells assessed as accumulation at G0/G1 phase at 1 uM after 48 hrs by propidium iodide/RNase staining based flow cytometry; format: functional
Summary of the method: (§1)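 Cells were exposed to serially diluted compound, then fixed in cold 70% ethanol overnight at -20 °C. They were stained with PI/RNase buffer for DNA-content cell-cycle analysis.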

[2] = Cell cycle arrest in human KU812 cells assessed as accumulation at G0/G1 phase at 1 uM after 12 hrs by propidium iodide/RNase staining based flow cytometry; format: functional; summary of the method: as §1
[3] = biological target: T1, Mast/stem cell growth factor receptor Kit (Homo sapiens, UniProt P10721); conditions: 1 uM
T1 sequence (P10721 whole entry): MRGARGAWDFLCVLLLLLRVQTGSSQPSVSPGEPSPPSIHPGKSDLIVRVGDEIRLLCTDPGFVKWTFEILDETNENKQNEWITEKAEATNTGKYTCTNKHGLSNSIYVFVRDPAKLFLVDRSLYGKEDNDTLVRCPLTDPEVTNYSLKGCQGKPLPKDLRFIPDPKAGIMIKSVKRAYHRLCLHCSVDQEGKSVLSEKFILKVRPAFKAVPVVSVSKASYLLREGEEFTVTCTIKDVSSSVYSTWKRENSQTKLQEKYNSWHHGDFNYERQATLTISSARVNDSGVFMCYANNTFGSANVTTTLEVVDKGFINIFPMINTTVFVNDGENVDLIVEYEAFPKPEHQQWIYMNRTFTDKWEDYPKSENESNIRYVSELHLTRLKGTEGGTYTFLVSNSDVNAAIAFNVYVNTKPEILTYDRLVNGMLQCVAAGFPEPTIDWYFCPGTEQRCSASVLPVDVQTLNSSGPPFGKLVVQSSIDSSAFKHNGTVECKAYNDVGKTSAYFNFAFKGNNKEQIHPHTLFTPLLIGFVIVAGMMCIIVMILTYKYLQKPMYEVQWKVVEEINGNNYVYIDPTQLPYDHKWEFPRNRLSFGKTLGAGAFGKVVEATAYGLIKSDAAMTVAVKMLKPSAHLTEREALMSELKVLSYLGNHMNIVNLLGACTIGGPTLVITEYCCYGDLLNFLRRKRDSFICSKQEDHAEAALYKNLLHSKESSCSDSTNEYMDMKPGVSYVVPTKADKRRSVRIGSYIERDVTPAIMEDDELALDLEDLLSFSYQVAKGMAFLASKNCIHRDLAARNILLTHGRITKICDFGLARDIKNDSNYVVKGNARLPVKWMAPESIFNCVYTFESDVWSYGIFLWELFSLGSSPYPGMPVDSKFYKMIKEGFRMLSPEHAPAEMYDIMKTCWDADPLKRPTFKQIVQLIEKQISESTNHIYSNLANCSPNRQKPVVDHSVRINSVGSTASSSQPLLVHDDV

[4] = biological target: T1, Mast/stem cell growth factor receptor Kit; test: Inhibition of recombinant C-terminal polyhistidine-tagged human c-KIT expressed in mammalian expression system using Tyr 06 peptide as substrate measured after 1hr by FRET based Z'Lyte assay
[5] = biological target: T2, Epithelial discoidin domain-containing receptor 1 (Homo sapiens, UniProt Q08345); conditions: BaF3
T2 sequence (Q08345 whole entry, the tested form may be a part): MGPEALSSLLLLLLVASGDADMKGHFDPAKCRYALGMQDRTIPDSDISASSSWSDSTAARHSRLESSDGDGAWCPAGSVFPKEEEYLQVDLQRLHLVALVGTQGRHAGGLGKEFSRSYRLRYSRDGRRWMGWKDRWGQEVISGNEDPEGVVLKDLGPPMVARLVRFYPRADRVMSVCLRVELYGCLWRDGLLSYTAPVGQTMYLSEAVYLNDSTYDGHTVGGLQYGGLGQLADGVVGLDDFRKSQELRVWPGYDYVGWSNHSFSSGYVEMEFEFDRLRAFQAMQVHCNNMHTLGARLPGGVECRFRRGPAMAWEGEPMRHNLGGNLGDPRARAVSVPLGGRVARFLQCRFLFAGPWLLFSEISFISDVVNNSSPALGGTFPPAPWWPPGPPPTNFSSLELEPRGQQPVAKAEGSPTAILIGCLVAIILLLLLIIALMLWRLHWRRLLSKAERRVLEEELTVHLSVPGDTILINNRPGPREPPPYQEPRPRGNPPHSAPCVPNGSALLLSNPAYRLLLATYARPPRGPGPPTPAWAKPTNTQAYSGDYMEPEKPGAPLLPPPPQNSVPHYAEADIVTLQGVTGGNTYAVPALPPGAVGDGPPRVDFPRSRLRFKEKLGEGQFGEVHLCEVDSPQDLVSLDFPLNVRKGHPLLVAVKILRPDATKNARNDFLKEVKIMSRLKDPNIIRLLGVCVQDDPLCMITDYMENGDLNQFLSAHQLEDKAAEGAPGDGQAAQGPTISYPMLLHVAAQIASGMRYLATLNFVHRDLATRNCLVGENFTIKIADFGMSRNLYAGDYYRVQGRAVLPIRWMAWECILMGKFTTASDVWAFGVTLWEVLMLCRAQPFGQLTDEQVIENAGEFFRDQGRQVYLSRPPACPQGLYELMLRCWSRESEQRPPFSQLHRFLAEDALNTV

[6] = biological target: T1, Mast/stem cell growth factor receptor Kit; test: Inhibition of c-KIT autophosphorylation at Y823 in human GISTT1 cells at 0.03 to 10 uM measured after 2 hrs by immunoblotting; format: cell-based
Summary of the method: (§2)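 After an ice-cold PBS wash, cells were lysed in RIPA buffer (50 mM Tris pH 8.0) with protease and phosphatase inhibitors, and protein was quantified by BCA. Lysates were run on SDS-PAGE, transferred to PVDF and blocked in 5% milk/TBST. Phospho- and total proteins were probed by immunoblot with ECL detection; β-actin served as loading control.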

[7] = tested on: Mast/stem cell growth factor receptor Kit (Homo sapiens), P10721 [V559D]; test: Inhibition of Tel-fused c-KIT V559D mutant (unknown origin) expressed in BAF3 cells assessed as growth inhibition measured after 72 hrs by CellTiter-Glo or CCK8 assay; format: cell-based
Chain of Mast/stem cell growth factor receptor Kit (Homo sapiens), P10721 [V559D] (P10721 whole entry V559D, the tested form may be a part): as the sequence (P10721 whole entry) above, with V559D counted along it
Summary of the method: (§3)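 BaF3 lines were made by retroviral transduction with kinase-fusion MSCV vectors packaged in HEK293T cells. Cells were selected with puromycin for 48 h, then selected again without IL-3 so growth depends on the introduced kinase. […] They were seeded at 1 to 2.5×10^4 cells/mL with compound dilutions and incubated 72 h. Viability was read by CellTiter-Glo luminescence or CCK-8 absorbance (450/655 nm), normalized to DMSO control; GI50 was curve-fitted from triplicate tests.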

[8] = Cell cycle arrest in human K562 cells assessed as accumulation at G0/G1 phase at 0.3 uM after 24 hrs by propidium iodide/RNase staining based flow cytometry; format: functional; summary of the method: as §1
[9] = Antiproliferative activity against human KU812 cells measured after 72 hrs by CellTiter-Glo or CCK8 assay; format: functional; conditions: KU812, 72 h
[10] = tested on: Mast/stem cell growth factor receptor Kit (Homo sapiens), P10721 [L576P]; test: Inhibition of Tel-fused c-KIT L576P mutant (unknown origin) expressed in BAF3 cells assessed as growth inhibition measured after 72 hrs by CellTiter-Glo or CCK8 assay; format: cell-based; summary of the method: as §3
Chain of Mast/stem cell growth factor receptor Kit (Homo sapiens), P10721 [L576P] (P10721 whole entry L576P, the tested form may be a part): as the sequence (P10721 whole entry) above, with L576P counted along it

[11] = biological target: T1, Mast/stem cell growth factor receptor Kit; test: Inhibition of c-KIT mediated signaling pathways assessed as reduction in STAT3/5 phosphorylation at Y705/Y694 in human GIST882 cells at 0.03 to 10 uM measured after 2 hrs by immunoblotting; format: cell-based; summary of the method: as §2
[12] = biological target: T2, Epithelial discoidin domain-containing receptor 1; test: Inhibition of human GST-tagged DDR1 cytoplasmic domain expressed in baculovirus expression system assessed as residual activity at 1 uM by KINOMEscan binding assay relative to control
K562 [13] = test: Induction of apoptosis in human K562 cells assessed as cleavage of PARP at 0.1 to 3 uM by Western blot analysis; format: functional, cell-based
Summary of the method: (§4)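 Cells were treated with DMSO or serially diluted compound for the indicated periods. They were washed in ice-cold PBS and lysed in RIPA buffer with protease/phosphatase inhibitors, and protein was quantified by BCA. Lysates were resolved by SDS-PAGE, transferred to PVDF and blocked in 5% milk/TBST. Blots were probed for PARP and caspase-3, with β-actin as loading control, and detected by ECL.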

[14] = biological target: Tyrosine-protein kinase Blk (Homo sapiens, UniProt P51451); test: Inhibition of full length recombinant His-tagged human BLK cytoplasmic domain expressed in baculovirus expression system measured after 1 hr by FRET based Z'Lyte assay
Chain of Tyrosine-protein kinase Blk (P51451 whole entry, the tested form may be a part): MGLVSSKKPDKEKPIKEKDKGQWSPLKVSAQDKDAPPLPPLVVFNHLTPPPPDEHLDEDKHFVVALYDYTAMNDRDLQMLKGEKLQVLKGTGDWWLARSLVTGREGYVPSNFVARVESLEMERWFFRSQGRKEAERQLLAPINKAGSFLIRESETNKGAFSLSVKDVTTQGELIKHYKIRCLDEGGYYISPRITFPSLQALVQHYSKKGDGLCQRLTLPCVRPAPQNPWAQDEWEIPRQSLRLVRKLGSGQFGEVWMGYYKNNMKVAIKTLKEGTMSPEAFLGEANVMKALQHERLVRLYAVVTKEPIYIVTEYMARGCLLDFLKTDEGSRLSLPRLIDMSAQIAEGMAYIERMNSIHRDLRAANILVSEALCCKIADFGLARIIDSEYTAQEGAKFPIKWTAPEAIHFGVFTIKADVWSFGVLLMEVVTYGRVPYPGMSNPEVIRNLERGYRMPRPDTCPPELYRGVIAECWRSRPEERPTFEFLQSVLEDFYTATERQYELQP
Summary of the method: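 Z'-LYTE FRET biochemical kinase assay run by Invitrogen on selected kinases identified from binding profiling; IC50 from dose-response.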

BaF3 = test: Inhibition of BCR/ABL p210 fusion protein H369P mutant (unknown origin) expressed in BAF3 cells assessed as growth inhibition measured after 72 hrs by CellTiter-Glo or CCK8 assay; format: cell-based; conditions: Homo sapiens; summary of the method: as §3
[15] = Anticancer activity against human GISTT1 cells xenografted in nu/nu mouse assessed as tumor weight at 25 mg/kg, po administered daily via oral gavage measured 21 days post compound treatment (reference value: 2.86 g)
[16] = biological target: Tyrosine-protein kinase ABL1 (Homo sapiens, UniProt P00519); test: Inhibition of C-terminal His-tagged human ABL1 expressed in baculovirus infected SF9 cells assessed as residual activity at 1 uM using Tyr 02 peptide as substrate measured after 1 hr by FRET based Z'Lyte assay relative to control
Chain of Tyrosine-protein kinase ABL1 (P00519 whole entry): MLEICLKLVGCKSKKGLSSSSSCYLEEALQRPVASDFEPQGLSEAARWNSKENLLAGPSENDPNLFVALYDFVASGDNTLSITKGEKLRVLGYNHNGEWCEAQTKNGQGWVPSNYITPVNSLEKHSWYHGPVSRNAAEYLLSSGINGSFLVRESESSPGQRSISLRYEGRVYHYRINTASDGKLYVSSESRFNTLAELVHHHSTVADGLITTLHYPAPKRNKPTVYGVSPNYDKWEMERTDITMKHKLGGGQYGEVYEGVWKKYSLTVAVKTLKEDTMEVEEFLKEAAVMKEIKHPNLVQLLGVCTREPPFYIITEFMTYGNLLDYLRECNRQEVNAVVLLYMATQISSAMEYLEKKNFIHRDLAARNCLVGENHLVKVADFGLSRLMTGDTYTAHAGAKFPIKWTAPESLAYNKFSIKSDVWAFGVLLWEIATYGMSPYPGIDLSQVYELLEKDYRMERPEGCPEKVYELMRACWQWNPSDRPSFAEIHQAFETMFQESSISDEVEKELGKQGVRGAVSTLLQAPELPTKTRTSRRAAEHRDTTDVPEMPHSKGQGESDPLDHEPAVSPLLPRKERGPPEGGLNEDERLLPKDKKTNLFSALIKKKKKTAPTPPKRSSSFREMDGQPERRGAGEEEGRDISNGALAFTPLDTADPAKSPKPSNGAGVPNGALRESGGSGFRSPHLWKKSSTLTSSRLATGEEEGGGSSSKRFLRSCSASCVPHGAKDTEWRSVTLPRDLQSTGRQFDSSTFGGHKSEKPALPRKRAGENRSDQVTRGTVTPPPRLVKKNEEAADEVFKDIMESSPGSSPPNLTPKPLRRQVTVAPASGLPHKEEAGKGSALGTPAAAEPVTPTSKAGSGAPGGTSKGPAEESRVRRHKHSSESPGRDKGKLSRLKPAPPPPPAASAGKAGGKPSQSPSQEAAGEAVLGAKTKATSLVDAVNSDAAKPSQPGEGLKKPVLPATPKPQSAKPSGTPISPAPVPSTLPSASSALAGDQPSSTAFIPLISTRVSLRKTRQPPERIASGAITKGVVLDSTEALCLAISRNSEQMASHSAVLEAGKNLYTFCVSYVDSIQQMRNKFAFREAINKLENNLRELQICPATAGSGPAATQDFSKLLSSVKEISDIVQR

[17] = biological target: T1, Mast/stem cell growth factor receptor Kit; test: Inhibition of c-KIT mediated signaling pathways assessed as reduction in S6 phosphorylation at S235/236 in human GIST882 cells at 0.03 to 10 uM measured after 2 hrs by immunoblotting; format: cell-based; summary of the method: as §2
[18] = biological target: T1, Mast/stem cell growth factor receptor Kit; test: Inhibition of c-KIT autophosphorylation at Y719 in human GIST882 cells at 0.01 to 3 uM measured after 2 hrs by immunoblotting; format: cell-based; summary of the method: as §2
[19] = Anticancer activity against human K562 cells xenografted in nu/nu mouse assessed as tumor weight at 25 mg/kg administered via oral gavage measured after 28 days (reference value: 6.75 g); format: functional
Summary of the method: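 Female nu/nu mice received ten million K562 cells subcutaneously in the right flank, in PBS mixed 1:1 with Matrigel. Daily oral gavage began at 200-400 mm³ tumor size, with 4 or 5 mice per group. Dosing was 25, 50 or 100 mg/kg/d or vehicle (0.5% methylcellulose/0.4% Tween80) for 28 days. Body weight and tumor size were normalized to initial values, and final tumor weight was recorded. Data are mean ± SEM.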

K562 [20] = test: Induction of apoptosis in human K562 cells assessed as increase in cleaved caspase-3 level at 0.1 to 3 uM by Western blot analysis; format: functional, cell-based; summary of the method: as §4
MEG-01 = test: Induction of apoptosis in human MEG01 cells assessed as increase in cleaved caspase-3 level at 0.1 to 3 uM by Western blot analysis; format: functional, cell-based
[21] = tested on: Mast/stem cell growth factor receptor Kit (Homo sapiens), P10721 [T670I]; test: Inhibition of Tel-fused c-KIT T670I mutant (unknown origin) expressed in BAF3 cells assessed as growth inhibition measured after 72 hrs by CellTiter-Glo or CCK8 assay; format: cell-based; summary of the method: as §3
Chain of Mast/stem cell growth factor receptor Kit (Homo sapiens), P10721 [T670I] (P10721 whole entry T670I, the tested form may be a part): as the sequence (P10721 whole entry) above, with T670I counted along it

[22] = biological target: Macrophage colony-stimulating factor 1 receptor (Homo sapiens, UniProt P07333); conditions: BaF3
Chain of Macrophage colony-stimulating factor 1 receptor (P07333 whole entry): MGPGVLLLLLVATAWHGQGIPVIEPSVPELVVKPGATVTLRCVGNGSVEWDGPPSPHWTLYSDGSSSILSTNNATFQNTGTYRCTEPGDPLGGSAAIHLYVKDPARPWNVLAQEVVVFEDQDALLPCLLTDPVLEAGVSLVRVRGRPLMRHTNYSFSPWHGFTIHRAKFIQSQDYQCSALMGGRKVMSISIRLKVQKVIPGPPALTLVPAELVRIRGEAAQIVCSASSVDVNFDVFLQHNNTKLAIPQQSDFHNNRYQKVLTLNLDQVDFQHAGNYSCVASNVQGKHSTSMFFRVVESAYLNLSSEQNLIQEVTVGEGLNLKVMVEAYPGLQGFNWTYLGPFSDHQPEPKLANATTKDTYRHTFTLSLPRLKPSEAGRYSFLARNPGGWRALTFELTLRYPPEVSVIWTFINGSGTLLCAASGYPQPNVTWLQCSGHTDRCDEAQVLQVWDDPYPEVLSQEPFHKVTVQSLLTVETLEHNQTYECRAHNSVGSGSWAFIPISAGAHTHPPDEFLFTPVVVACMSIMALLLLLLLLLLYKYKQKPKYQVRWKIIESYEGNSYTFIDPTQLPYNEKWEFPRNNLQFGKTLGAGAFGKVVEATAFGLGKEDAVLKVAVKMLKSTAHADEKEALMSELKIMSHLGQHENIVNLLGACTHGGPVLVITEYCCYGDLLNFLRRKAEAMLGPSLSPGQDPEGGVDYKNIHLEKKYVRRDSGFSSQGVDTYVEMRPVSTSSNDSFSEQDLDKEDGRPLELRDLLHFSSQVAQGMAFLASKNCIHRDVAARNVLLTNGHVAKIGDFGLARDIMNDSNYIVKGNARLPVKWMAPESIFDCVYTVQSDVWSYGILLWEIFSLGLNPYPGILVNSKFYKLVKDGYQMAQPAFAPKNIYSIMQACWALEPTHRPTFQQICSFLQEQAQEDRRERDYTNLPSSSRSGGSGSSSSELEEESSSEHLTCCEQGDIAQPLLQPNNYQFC

Cc1ccc(NC(=O)c2ccc(CN3CCN(C)CC3)cc2)cc1Nc1nccc(-c2cccnc2)n1 [IMATINIB]
Activity [1]: Active | Activity [2]: Active | inhibition [3]: Active

Cc1ccc(C(=O)N2CCC(Oc3cc(NC(=O)c4ccc(CN5CCN(C)CC5)c(C(F)(F)F)c4)ccc3C)CC2)cn1
IC50 [4]: 75 nM | GI50 [5]: 9770 nM | inhibition [6]: Active | GI50 [7]: 78 nM | Activity [8]: Active | GI50 [9]: 56 nM | GI50 [10]: 221 nM | inhibition [11]: Active | Activity [12]: 0.35% | Activity (K562 [13]): Active | IC50 [14]: 81 nM | GI50 (BaF3): 980 nM | Activity [15]: 2.2 g | Activity [16]: 0.3% | inhibition [17]: Active | inhibition [18]: Active | Activity [19]: 7.46 g | Activity (K562 [20]): Active | Activity (MEG-01): Active | GI50 [21]: 1850 nM | GI50 [22]: 162 nM
